Experimental data: ChEMBL document CHEMBL4706531, “Discovery of Novel c-Mesenchymal-Epithelia transition factor and histone deacetylase dual inhibitors” (Eur J Med Chem, 2020)
Activity calls are given as the source filed them. The rule behind the calls is not given here.

How the values were obtained:
HCT-116 [1] = test: cells; format: functional, cell-based; details: Homo sapiens, HCT-116, 72 h
MCF7 = test: cells; format: functional, cell-based; details: Homo sapiens, MCF7, 72 h
A549 = test: cells; format: functional, cell-based; details: Homo sapiens, A549, 72 h
Histone deacetylase 1 [2] = biological target: T1, Histone deacetylase 1 (Homo sapiens, UniProt Q13547); details: Sf9, dose 100.0 nM, time 75.0 min
T1 sequence (Q13547 whole entry): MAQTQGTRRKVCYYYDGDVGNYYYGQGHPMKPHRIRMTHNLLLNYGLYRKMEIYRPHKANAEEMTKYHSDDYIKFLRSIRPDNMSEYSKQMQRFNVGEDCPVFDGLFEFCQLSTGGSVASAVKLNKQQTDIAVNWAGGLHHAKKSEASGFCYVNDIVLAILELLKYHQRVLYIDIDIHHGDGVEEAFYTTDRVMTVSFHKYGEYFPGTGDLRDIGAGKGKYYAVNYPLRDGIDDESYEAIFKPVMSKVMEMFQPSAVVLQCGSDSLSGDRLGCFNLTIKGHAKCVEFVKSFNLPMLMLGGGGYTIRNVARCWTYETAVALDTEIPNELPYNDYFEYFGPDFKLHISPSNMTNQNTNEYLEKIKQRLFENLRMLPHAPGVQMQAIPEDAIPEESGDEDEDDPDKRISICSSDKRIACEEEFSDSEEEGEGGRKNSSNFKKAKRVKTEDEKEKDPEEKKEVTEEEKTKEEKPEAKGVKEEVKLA

[3] = biological target: T2, Hepatocyte growth factor receptor (Homo sapiens, UniProt P08581); details: dose 100.0 nM, time 10.0 min
T2 sequence (P08581 whole entry, the tested form may be a part): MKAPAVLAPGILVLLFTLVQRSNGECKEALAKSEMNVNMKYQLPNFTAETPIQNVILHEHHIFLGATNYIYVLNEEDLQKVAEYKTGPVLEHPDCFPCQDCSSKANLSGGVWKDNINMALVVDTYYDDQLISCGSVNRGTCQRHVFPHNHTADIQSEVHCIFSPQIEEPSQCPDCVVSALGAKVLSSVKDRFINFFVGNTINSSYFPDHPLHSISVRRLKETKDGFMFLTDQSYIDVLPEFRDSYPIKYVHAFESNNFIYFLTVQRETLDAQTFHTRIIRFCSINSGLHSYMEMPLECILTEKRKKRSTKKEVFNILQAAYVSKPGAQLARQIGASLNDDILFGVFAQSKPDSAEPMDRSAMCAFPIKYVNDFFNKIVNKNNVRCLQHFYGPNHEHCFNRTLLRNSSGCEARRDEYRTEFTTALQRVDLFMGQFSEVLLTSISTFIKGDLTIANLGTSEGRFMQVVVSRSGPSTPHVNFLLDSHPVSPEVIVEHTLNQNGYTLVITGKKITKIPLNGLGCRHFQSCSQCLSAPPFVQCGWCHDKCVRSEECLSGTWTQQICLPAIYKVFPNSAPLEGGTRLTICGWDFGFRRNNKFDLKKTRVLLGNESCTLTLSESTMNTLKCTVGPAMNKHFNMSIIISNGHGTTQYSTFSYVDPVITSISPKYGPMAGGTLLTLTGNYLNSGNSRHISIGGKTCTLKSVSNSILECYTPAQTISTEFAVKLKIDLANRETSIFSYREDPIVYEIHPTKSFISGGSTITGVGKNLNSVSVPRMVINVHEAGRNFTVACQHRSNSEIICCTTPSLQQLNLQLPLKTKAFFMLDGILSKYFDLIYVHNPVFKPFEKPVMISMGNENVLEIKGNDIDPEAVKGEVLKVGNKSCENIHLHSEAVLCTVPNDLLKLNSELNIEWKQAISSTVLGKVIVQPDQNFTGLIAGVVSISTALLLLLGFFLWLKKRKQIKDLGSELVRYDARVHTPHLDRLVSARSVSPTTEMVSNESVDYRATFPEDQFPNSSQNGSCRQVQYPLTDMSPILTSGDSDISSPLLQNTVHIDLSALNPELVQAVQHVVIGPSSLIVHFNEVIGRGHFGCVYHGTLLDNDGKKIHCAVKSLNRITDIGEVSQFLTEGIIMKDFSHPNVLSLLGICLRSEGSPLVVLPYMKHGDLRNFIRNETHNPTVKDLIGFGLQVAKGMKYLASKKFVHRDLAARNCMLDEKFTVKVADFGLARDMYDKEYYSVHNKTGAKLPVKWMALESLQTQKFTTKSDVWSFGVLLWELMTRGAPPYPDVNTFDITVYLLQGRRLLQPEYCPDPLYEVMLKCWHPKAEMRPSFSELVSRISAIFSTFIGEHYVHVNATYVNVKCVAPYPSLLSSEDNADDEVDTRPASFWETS

Histone deacetylase 1 [4] = biological target: T1, Histone deacetylase 1; test: Inhibition of human C-terminal Flag tagged HDAC1 (1 to 482 residues) expressed in SF9 cells using Ac-peptide substrate preincubated for 15 mins followed by substrate addition and measured after 60 mins by microplate reader method
[5] = biological target: T2, Hepatocyte growth factor receptor; test: Inhibition of c-MET(unknown origin) using FAM labelled peptide substrate preincubated for 10 mins followed by substrate addition and measured by microplate reader method
HCT-116 [6] = test: Induction of apoptosis in human HCT-116 cells assessed as viable cells at 0.2 uM measured after 48 hrs by Annexin V/PI staining based Flowcytometry method (reference value: 95.33%); format: functional; details: read-out: Activity
Summary of the method: (§1)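 HCT-116 cells seeded at 10^5 cells/mL in 6-well plates. After 12 h, dosed at 0.2, 1.0 or 5.0 μM for 48 h, then washed three times in PBS. Stained with Annexin V-FITC/PI per kit and read by flow cytometry. Early apoptotic = Annexin V+/PI−, late = double positive. Mean ± S.D., n = 3.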

HCT-116 [7] = test: Induction of apoptosis in human HCT-116 cells assessed as early apoptotic cells at 0.2 uM measured after 48 hrs by Annexin V/PI staining based Flowcytometry method (reference value: 2.04%); format: functional
Summary of the method: as §1

HCT-116 [8] = test: Induction of apoptosis in human HCT-116 cells assessed as late apoptotic cells at 0.2 uM measured after 48 hrs by Annexin V/PI staining based Flowcytometry method (reference value: 1.44%); format: functional
Summary of the method: as §1

HCT-116 [9] = test: Induction of apoptosis in human HCT-116 cells assessed as necrotic cells at 0.2 uM measured after 48 hrs by Annexin V/PI staining based Flowcytometry method (reference value: 1.19%); format: functional
Summary of the method: as §1

HCT-116 [10] = test: Induction of apoptosis in human HCT-116 cells assessed as viable cells at 1 uM measured after 48 hrs by Annexin V/PI staining based Flowcytometry method (reference value: 95.33%); format: functional; details: read-out: Activity
Summary of the method: as §1

HCT-116 [11] = test: Induction of apoptosis in human HCT-116 cells assessed as early apoptotic cells at 1 uM measured after 48 hrs by Annexin V/PI staining based Flowcytometry method (reference value: 2.04%); format: functional
Summary of the method: as §1

HCT-116 [12] = test: Induction of apoptosis in human HCT-116 cells assessed as late apoptotic cells at 1 uM measured after 48 hrs by Annexin V/PI staining based Flowcytometry method (reference value: 1.44%); format: functional
Summary of the method: as §1

HCT-116 [13] = test: Induction of apoptosis in human HCT-116 cells assessed as necrotic cells at 1 uM measured after 48 hrs by Annexin V/PI staining based Flowcytometry method (reference value: 1.19%); format: functional
Summary of the method: as §1

HCT-116 [14] = test: Induction of apoptosis in human HCT-116 cells assessed as viable cells at 5 uM measured after 48 hrs by Annexin V/PI staining based Flowcytometry method (reference value: 95.33%); format: functional; details: read-out: Activity
Summary of the method: as §1

HCT-116 [15] = test: Induction of apoptosis in human HCT-116 cells assessed as early apoptotic cells at 5 uM measured after 48 hrs by Annexin V/PI staining based Flowcytometry method (reference value: 2.04%); format: functional
Summary of the method: as §1

HCT-116 [16] = test: Induction of apoptosis in human HCT-116 cells assessed as late apoptotic cells at 5 uM measured after 48 hrs by Annexin V/PI staining based Flowcytometry method (reference value: 1.44%); format: functional
Summary of the method: as §1

HCT-116 [17] = test: Induction of apoptosis in human HCT-116 cells assessed as necrotic cells at 5 uM measured after 48 hrs by Annexin V/PI staining based Flowcytometry method (reference value: 1.19%); format: functional
Summary of the method: as §1

HCT-116 [18] = test: Cell cycle arrest in human HCT-116 cells assessed as accumulation of cells in G2/M phase at 0.2 uM measured after 48 hrs by PI staining based flowcytometry method (reference value: 11.74%); format: functional
HCT-116 [19] = test: Cell cycle arrest in human HCT-116 cells assessed as accumulation of cells in S phase at 0.2 uM measured after 48 hrs by PI staining based flowcytometry method (reference value: 30.63%); format: functional
HCT-116 [20] = test: Cell cycle arrest in human HCT-116 cells assessed as accumulation of cells in G1 phase at 0.2 uM measured after 48 hrs by PI staining based flowcytometry method (reference value: 57.63%); format: functional
HCT-116 [21] = test: Cell cycle arrest in human HCT-116 cells assessed as accumulation of cells in G2/M phase at 1 uM measured after 48 hrs by PI staining based flowcytometry method (reference value: 11.74%); format: functional
HCT-116 [22] = test: Cell cycle arrest in human HCT-116 cells assessed as accumulation of cells in S phase at 1 uM measured after 48 hrs by PI staining based flowcytometry method (reference value: 30.63%); format: functional
HCT-116 [23] = test: Cell cycle arrest in human HCT-116 cells assessed as accumulation of cells in G1 phase at 1 uM measured after 48 hrs by PI staining based flowcytometry method (reference value: 57.63%); format: functional
HCT-116 [24] = test: Cell cycle arrest in human HCT-116 cells assessed as accumulation of cells in G2/M phase at 5 uM measured after 48 hrs by PI staining based flowcytometry method (reference value: 11.74%); format: functional
HCT-116 [25] = test: Cell cycle arrest in human HCT-116 cells assessed as accumulation of cells in S phase at 5 uM measured after 48 hrs by PI staining based flowcytometry method (reference value: 30.63%); format: functional
HCT-116 [26] = test: Cell cycle arrest in human HCT-116 cells assessed as accumulation of cells in G1 phase at 5 uM measured after 48 hrs by PI staining based flowcytometry method (reference value: 57.63%); format: functional

COc1cc2c(Oc3ccc(NC(=O)c4nn(-c5ccccc5C)cc(C)c4=O)cc3F)ccnc2cc1OCCCC(=O)NO
IC50 (HCT-116 [1]): 2040 nM | IC50 (MCF7): 2600 nM | IC50 (A549): 2090 nM | inhibition (Histone deacetylase 1 [2]): 8% | inhibition [3]: 95.5%

COc1cc2c(Oc3ccc(NC(=O)c4nn(-c5ccccc5)ccc4=O)cc3)ccnc2cc1OCCCCCCC(=O)NO
IC50 (Histone deacetylase 1 [4]): 18.5 nM | IC50 [5]: 5.4 nM | IC50 (HCT-116 [1]): 220 nM | IC50 (MCF7): 1590 nM | IC50 (A549): 220 nM | viability at 0.2 µM (HCT-116 [6]): 94.9% | Activity (HCT-116 [7]): 2.35% | Activity (HCT-116 [8]): 1.84% | Activity (HCT-116 [9]): 0.9% | viability at 1 µM (HCT-116 [10]): 84.3% | Activity (HCT-116 [11]): 8.44% | Activity (HCT-116 [12]): 3.09% | Activity (HCT-116 [13]): 4.12% | viability at 5 µM (HCT-116 [14]): 75.6% | Activity (HCT-116 [15]): 19.23% | Activity (HCT-116 [16]): 2.25% | Activity (HCT-116 [17]): 2.96% | Activity (HCT-116 [18]): 14.59% | Activity (HCT-116 [19]): 30.04% | Activity (HCT-116 [20]): 55.37% | Activity (HCT-116 [21]): 80.03% | Activity (HCT-116 [22]): 15.1% | Activity (HCT-116 [23]): 4.87% | Activity (HCT-116 [24]): 81.22% | Activity (HCT-116 [25]): 13.28% | Activity (HCT-116 [26]): 5.5%

COc1cc2c(Oc3ccc(NC(=O)c4nn(-c5ccccc5C)cc(C)c4=O)cc3)ccnc2cc1OCCCCCC(=O)NO
IC50 (HCT-116 [1]): 290 nM | IC50 (MCF7): 1830 nM | IC50 (A549): 1820 nM | inhibition (Histone deacetylase 1 [2]): 36.9% | inhibition [3]: 95.7%

COc1cc2c(Oc3ccc(NC(=O)c4nn(-c5ccccc5C)ccc4=O)cc3F)ccnc2cc1OCCCC(=O)NO
IC50 (HCT-116 [1]): 3980 nM | IC50 (MCF7): 3200 nM | IC50 (A549): 5740 nM | inhibition (Histone deacetylase 1 [2]): 6% | inhibition [3]: 93.5%

COc1cc2c(Oc3ccc(NC(=O)c4nn(-c5ccccc5C)cc(C)c4=O)cc3)ccnc2cc1OCC(=O)NO
IC50 (HCT-116 [1]): 9260 nM | IC50 (MCF7): 8780 nM | IC50 (A549): 5980 nM | inhibition (Histone deacetylase 1 [2]): inactive | inhibition [3]: 63.5%

COc1cc2c(Oc3ccc(NC(=O)c4nn(-c5ccccc5)cc(C)c4=O)cc3F)ccnc2cc1OCCCCCC(=O)NO
IC50 (HCT-116 [1]): 690 nM | IC50 (MCF7): 2330 nM | IC50 (A549): 4170 nM | inhibition (Histone deacetylase 1 [2]): 53.3% | inhibition [3]: 95%

COc1cc2c(Oc3ccc(NC(=O)c4nn(-c5ccccc5)cc(C)c4=O)cc3)ccnc2cc1OCCCCCCC(=O)NO
IC50 (Histone deacetylase 1 [4]): 34 nM | IC50 [5]: 19.9 nM | IC50 (HCT-116 [1]): 150 nM | IC50 (MCF7): 1610 nM | IC50 (A549): 420 nM | inhibition (Histone deacetylase 1 [2]): 86.6% | inhibition [3]: 88.6%

COc1cc2c(Oc3ccc(NC(=O)c4nn(-c5ccc(C)cc5C)cc(C)c4=O)cc3)ccnc2cc1OCCCCCCC(=O)NO
IC50 (HCT-116 [1]): 440 nM | IC50 (MCF7): 2430 nM | IC50 (A549): 1840 nM | inhibition (Histone deacetylase 1 [2]): 65.3% | inhibition [3]: 63.8%

COc1cc2c(Oc3ccc(NC(=O)c4nn(-c5ccccc5F)cc(C)c4=O)cc3F)ccnc2cc1OCCCCCC(=O)NO
IC50 (HCT-116 [1]): 590 nM | IC50 (MCF7): 2320 nM | IC50 (A549): 1320 nM | inhibition (Histone deacetylase 1 [2]): 61.1% | inhibition [3]: 89.1%

COc1cc2c(Oc3ccc(NC(=O)c4nn(-c5cccc(C(F)(F)F)c5)cc(C)c4=O)cc3)ccnc2cc1OCCCCCCC(=O)NO
IC50 (HCT-116 [1]): 590 nM | IC50 (MCF7): 750 nM | IC50 (A549): 780 nM | inhibition (Histone deacetylase 1 [2]): 35.3% | inhibition [3]: 46.3%

COc1cc2c(Oc3ccc(NC(=O)c4nn(-c5ccccc5C)cc(C)c4=O)cc3)ccnc2cc1OCCCC(=O)NO
IC50 (HCT-116 [1]): 640 nM | IC50 (MCF7): 1600 nM | IC50 (A549): 4460 nM | inhibition (Histone deacetylase 1 [2]): 10.7% | inhibition [3]: 98.5%

O=C(CCCCCCC(=O)Nc1ccccc1)NO
inhibition [3]: 2.8%

COc1cc2nccc(Oc3ccc(NC(=O)C4(C(=O)Nc5ccc(F)cc5)CC4)cc3)c2cc1OC [CABOZANTINIB]
IC50 (HCT-116 [1]): 4670 nM | IC50 (MCF7): 5980 nM | IC50 (A549): 7800 nM
